Key:
[1] = biological target: T1, Aryl hydrocarbon receptor (Homo sapiens, UniProt P35869); assay: Antagonist activity at AhR in human HepG2 cells co-transfected with pSELECT-zeo-Lucia and CYP1A1 assessed as inhibition of FICZ-induced receptor transactivation at 30 uM incubated for 24 hrs by luciferase reporter gene assay relative to control; format: cell-based; details: hepg2, 24 h
T1 sequence (P35869 whole entry): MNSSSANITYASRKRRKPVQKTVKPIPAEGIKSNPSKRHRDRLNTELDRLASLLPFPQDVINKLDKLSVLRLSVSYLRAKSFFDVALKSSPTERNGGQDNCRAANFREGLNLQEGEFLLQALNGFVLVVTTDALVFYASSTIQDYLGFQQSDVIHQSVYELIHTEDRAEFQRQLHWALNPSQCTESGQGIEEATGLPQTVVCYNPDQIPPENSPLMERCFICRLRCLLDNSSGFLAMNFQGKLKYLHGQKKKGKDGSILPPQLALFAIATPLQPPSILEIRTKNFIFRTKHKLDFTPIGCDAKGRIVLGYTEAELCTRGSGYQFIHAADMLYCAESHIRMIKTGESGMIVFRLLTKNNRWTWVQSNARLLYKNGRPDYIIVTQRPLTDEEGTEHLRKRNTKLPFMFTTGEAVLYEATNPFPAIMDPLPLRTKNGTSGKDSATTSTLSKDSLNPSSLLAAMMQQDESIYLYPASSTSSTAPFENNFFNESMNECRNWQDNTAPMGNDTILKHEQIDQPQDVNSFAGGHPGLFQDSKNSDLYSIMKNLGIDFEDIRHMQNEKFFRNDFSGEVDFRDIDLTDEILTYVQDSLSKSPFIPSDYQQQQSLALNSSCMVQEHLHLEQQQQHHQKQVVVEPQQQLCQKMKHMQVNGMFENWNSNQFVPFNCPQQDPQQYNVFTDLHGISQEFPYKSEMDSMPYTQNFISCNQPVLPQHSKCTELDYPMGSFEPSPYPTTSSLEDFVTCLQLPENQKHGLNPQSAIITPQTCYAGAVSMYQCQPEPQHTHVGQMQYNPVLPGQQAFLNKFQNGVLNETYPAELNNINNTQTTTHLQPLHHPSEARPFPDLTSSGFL

[2] = biological target: T1, Aryl hydrocarbon receptor; assay: Antagonist activity at AhR in human HepG2 cells assessed as inhibition of FICZ-induced AhR transcriptional activity incubated for 24 hrs by Quanti-Luc reagent based luminescence assay; format: cell-based
[3] = biological target: T1, Aryl hydrocarbon receptor; details: HepG2, human, 24 h, read-out: RUmax
[4] = biological target: T1, Aryl hydrocarbon receptor; assay: Agonist activity at AhR in human HepG2 cells co-transfected with pSELECT-zeo-Lucia and CYP1A1 assessed as induction of receptor transactivation incubated for 24 hrs by luciferase reporter gene assay; format: cell-based
[5] = biological target: T1, Aryl hydrocarbon receptor; details: HepG2, human, 24 h, read-out: RUmax; remark: listed apart in the source
HepG2 [6] = assay: Cytotoxicity against human HepG2 cells harboring AhR assessed as reduction in cell viability at 0.1 to 10 uM measured for 24 to 72 hrs by MTT assay; format: cell-based; details: hepg2, 10 µM, dose lower 0.1 µM, time lower 24 hrs, dose upper 10 µM, time upper 72 hrs
Outline: (§1)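 AhR-HepG2 cells were treated for 24–72 h with compounds at 0.1, 1.0, 5.0 and 10.0 µM, some also at 2.5 and 7.5 µM. MTT at 0.5 mg/mL was added and plates incubated at 37 °C. Formazan was dissolved in DMSO and absorbance read at 490 nm. Viability below 85% of vehicle counted as cytotoxic. One-way ANOVA with Dunnett's test; mean ± SEM, n≥3.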

[7] = biological target: T1, Aryl hydrocarbon receptor; details: HepG2, human, 24 h, read-out: RUmax; remark: listed apart in the source
[8] = Cytotoxicity against human HepG2 cells harboring AhR assessed as reduction in cell viability at > 5 uM measured for 24 hrs by MTT assay relative to control; format: cell-based; details: read-out: INH; outline: as §1
[9] = biological target: T1, Aryl hydrocarbon receptor; details: HepG2, human, 24 h, read-out: RUmax; remark: listed apart in the source
[10] = biological target: T1, Aryl hydrocarbon receptor; details: HepG2, human, 24 h, read-out: RUmax; remark: listed apart in the source
HepG2 [11] = assay: Cytotoxicity against human HepG2 cells harboring AhR assessed as reduction in cell viability at 0.1 to 10 uM measured after 24 hrs by MTT assay; format: cell-based; details: hepg2, 24 h, dose 0.1-10 µM; outline: as §1

Row | EC50 [4] [µM] | activity at 10 µM [5] [%] | inhibition at 10 µM [7] [%] | SMILES | also measured
1 | > 100 | 9.42 | – | CC(=O)Oc1ccc(C(c2ccc(C)cc2)c2ccccn2)cc1 (stereo not drawn) | –
2 | > 100 | 7.09 | 139 | Cc1ccc(C(c2ccc(O)cc2)c2ccccn2)cc1 (stereo not drawn) | –
3 | > 100 | 8.77 | 118 | CC(=O)Oc1ccc(C(c2ccc(F)cc2)c2ccccn2)cc1 (stereo not drawn) | –
4 | > 50 | 10.5 | 137 | COc1ccc(C(c2ccccn2)c2cccs2)cc1 (stereo not drawn) | Activity (HepG2 [6]): Non-Toxic
5 | > 1000 | 6.81 | – | CC(C)(C)c1ccc(C(c2ccccn2)c2ccccc2O)cc1 (stereo not drawn) | –
6 | > 100 | 7.71 | – | Oc1ccc(C(c2ccc(Br)cc2)c2ccccn2)cc1 (stereo not drawn) | –
7 | > 100 | 8.86 | – | COc1ccc(C(c2ccccn2)n2nnc3ccccc32)cc1 (stereo not drawn) | –
8 | > 100 | 8.8 | 106 | CC(=O)Oc1ccc(C(c2ccc(Br)cc2)c2cccc[n+]2[O-])cc1 (stereo not drawn) | –
9 | > 100 | 9.23 | 142 | CC(=O)Oc1ccc(C(c2ccccn2)n2nnc3ccccc32)cc1 (stereo not drawn) | –

The remaining lines, values behind:

Row | SMILES | EC50 [4] [µM] | activity at 10 µM [5] [%] | inhibition at 10 µM [7] [%] | also measured
10 | Cc1ccccc1/N=N/c1ccc(NC(=O)c2ccnn2C)c(C)c1 | – | – | – | RUmax [1]: 54.5%; IC50 [2]: 2.43 µM
11 | O=Cc1c2[nH]c3ccccc3c2cc2[nH]c3ccccc3c12 | – | – | – | Emax at 18 µM [3]: 100%
12 | Oc1ccc(C(c2ccccn2)c2c(O)ccc3ccccc23)cc1 (stereo not drawn) | – | – | – | Activity (HepG2 [6]): Non-Toxic
13 | Cc1ccc(C(c2ccccn2)c2ccccc2O)cc1 (stereo not drawn) | > 100 | 6.93 | 114 | –
14 | CC(=O)Oc1ccc(C(c2ccc(Br)cc2)c2ccccn2)cc1 (stereo not drawn) | > 1000 | 6.32 | 143 | –
15 | CC(=O)Oc1ccc(C(c2ccc(Cl)cc2)c2cccc[n+]2[O-])cc1 (stereo not drawn) | > 200 | 7.78 | 78.8 | –
16 | Oc1ccccc1C(c1ccc(Cl)cc1)c1ccccn1 (stereo not drawn) | > 1000 | 7.18 | 115 | –
17 | CC(=O)Oc1ccc(C(c2ccc(C)cc2)c2cccc[n+]2[O-])cc1 (stereo not drawn) | > 200 | 6.28 | 93.3 | –
18 | CC(=O)Oc1ccc(C(c2ccccn2)c2c[nH]c3ccccc23)cc1 (stereo not drawn) | – | – | – | Activity (HepG2 [6]): Non-Toxic
19 | Oc1ccc(C(c2ccccn2)c2cccs2)cc1 (stereo not drawn) | – | – | – | Activity (HepG2 [6]): Non-Toxic
20 | Oc1ccccc1C(c1ccc(Br)cc1)c1ccccn1 (stereo not drawn) | > 1000 | 7.99 | 117 | –
21 | Oc1ccc(C(c2ccc(Cl)cc2)c2ccccn2)cc1 (stereo not drawn) | > 100 | 6.59 | – | –
22 | CC(=O)Oc1ccc(C(c2ccc(F)cc2)c2cccc[n+]2[O-])cc1 (stereo not drawn) | > 1000 | 6.51 | 92.4 | –
23 | COc1ccc(C(c2ccccn2)c2c[nH]c3ccccc23)cc1 (stereo not drawn) | 21.7 | 114 | – | Activity (HepG2 [6]): Non-Toxic
24 | COc1ccc(C(c2ccccn2)c2c(O)ccc3ccccc23)cc1 (stereo not drawn) | – | – | – | Activity (HepG2 [6]): Non-Toxic
25 | CC(=O)Oc1ccc(C(c2ccccn2)c2c(OC(C)=O)ccc3ccccc23)cc1 (stereo not drawn) | > 200 | 5.17 | 144 | –
26 | Oc1ccccc1C(c1ccc(F)cc1)c1ccccn1 (stereo not drawn) | > 1000 | 6.89 | 112 | –
27 | COc1ccc(C(O)(c2ccccn2)c2ccc3ccccc3n2)cc1 (stereo not drawn) | – | – | – | Activity (HepG2 [6]): Non-Toxic
28 | CC(=O)Oc1ccc(C(c2ccc(C(C)(C)C)cc2)c2cccc[n+]2[O-])cc1 (stereo not drawn) | – | – | – | cytotoxicity at 24 h [8]: 50%; activity at 1 µM [9]: 6.1%; inhibition at 1 µM [10]: 120%
29 | Oc1ccc(C(c2ccc(F)cc2)c2ccccn2)cc1 (stereo not drawn) | > 400 | 7.79 | – | –
30 | CC(=O)Oc1ccc(C(c2ccc(C(C)(C)C)cc2)c2ccccn2)cc1 (stereo not drawn) | – | – | – | cytotoxicity at 24 h [8]: 50%; activity at 1 µM [9]: 5.32%; inhibition at 1 µM [10]: 113%
31 | CC(=O)Oc1ccc(C(c2ccc(Cl)cc2)c2ccccn2)cc1 (stereo not drawn) | > 1000 | 6.26 | 128 | –
32 | CC(=O)Oc1ccc(C(c2ccc(C(F)(F)F)cc2)c2ccccn2)cc1 (stereo not drawn) | – | – | – | cytotoxicity at 24 h [8]: 50%; activity at 1 µM [9]: 7.71%; inhibition at 1 µM [10]: 117%
33 | CC(C)(C)c1ccc(C(c2ccc(O)cc2)c2ccccn2)cc1 (stereo not drawn) | – | – | – | cytotoxicity at 24 h [8]: > 90%; activity at 1 µM [9]: 6.89%; inhibition at 1 µM [10]: 113%
34 | COc1ccc(C(O)(c2ccc(C(F)(F)F)cc2)c2ccccn2)cc1 (stereo not drawn) | 52 | 26.6 | – | Activity (HepG2 [6]): Non-Toxic; Activity (HepG2 [11]): Toxic
35 | CC(=O)Oc1ccc(C(c2ccc(OC(C)=O)cc2)c2ccccn2)cc1 [BISACODYL] | > 1000 | 6.58 | 107 | –

Reference: ChEMBL document CHEMBL4706594, “Targeting the aryl hydrocarbon receptor with a novel set of triarylmethanes” (Eur J Med Chem, 2020)
